Experimental data pooled from the literature.
Compare with care: the assays were run in different laboratories. pIC50: −log10 of the molar value. Converted amounts (≈) assume the structure as drawn.

The pIC50 of `O=c1c(O)c(-c2ccc(O)c(O)c2)oc2cc(O)cc(O)c12` is reported as 4.10 (Salmonella enterica; microbial growth; TYPHI).
For `CO/N=C(\C(=O)N[C@@H]1C(=O)N2C(C(=O)O)=C(CSc3nc(=O)c(=O)[nH]n3C)CS[C@H]12)c1csc(N)n1`, the MIC was 0.0625 µg/mL (Salmonella enterica; microbial growth; CHOLERAESUIS; 20 h, pH 7).
For `CCCCCCCCCCCC(=O)OC[C@H]1O[C@@H](n2cc(C)c(=O)[nH]c2=O)C[C@@H]1O`, the MBC was 8 µg/mL (≈ 18.8 µM) (Bacillus cereus; microbial killing, broth dilution).
`CCC1(c2ccc(N)cc2)CCC(=O)NC1=O` (stereo not drawn) has a pIC50 of under 4.30 (IOSE-144; cell growth or viability, CCK-8; 48 h).
For `O=c1[nH]cc(F)c(=O)[nH]1`, the MBC was 8 µg/mL (≈ 61.5 µM) (Shigella dysenteriae; microbial killing, broth dilution; 48 h).
`CC(=O)c1cccc(NC(=O)C(=O)[C@H](CC(C)C)NC(=O)[C@H](CC(C)C)NC(=O)[C@H](CC(C)C)NC(=O)OCc2ccccc2)c1` gave a pIC50 of 7.31 (RPMI-8226; cell growth or viability, MTS; 72 h).
For `COc1ccc(Cc2cc(C)cc(=O)n2O)cc1`, the MIC80 was 2.3 µM (≈ 0.564 µg/mL) (Cryptococcus gattii; microbial growth).
With `COc1cc(Cc2cnc(N)nc2N)cc(OC)c1OC` the MIC was 16 µg/mL (Shigella dysenteriae; microbial growth, broth dilution; 24 h).
`CS(=O)(=O)c1ccc([C@@H](O)[C@@H](CF)NC(=O)C(Cl)Cl)cc1` has an MIC of 4 µg/mL (Salmonella enterica; microbial growth; CHOLERAESUIS; 20 h, pH 5.5).
The MIC of `CC1=CC(=O)[C@H]2O[C@]1(C)O[C@H]([C@H](C)/C=C(C)/C=C/C(O)=C1/C(=O)CNC1=O)[C@H]2C` is reported as 25 µM (Bacillus cereus; microbial growth).
`CC1=NN(CNc2ccccn2)C(=O)C1=NNn1c(-c2ccccc2)nc2ccccc2c1=O` gave an MIC of 55.2 µM (Salmonella enterica; microbial growth, broth dilution; PARATYPHI; 24 h).
The pIC50 of `C[C@H]1O[C@@H](O[C@H]2[C@@H](O)C[C@H](O[C@H]3[C@@H](O)C[C@H](O[C@H]4CC[C@@]5(C)[C@H](CC[C@@H]6[C@@H]5C[C@@H](O)[C@]5(C)[C@@H](C7=CC(=O)OC7)CC[C@]65O)C4)O[C@@H]3C)O[C@@H]2C)C[C@H](O)[C@@H]1O` is reported as about 6.25 (ReNcell VM; cell growth or viability; 24 h).
With `CC(C)C[C@H](NC(=O)[C@H](Cc1c[nH]c2ccccc12)NC(=O)[C@H](C)NC(=O)OCc1ccccc1)C(=O)C(=O)Nc1ccccc1` the pIC50 was 6.12 (RPMI-8226; cell growth or viability, MTS; 72 h).
`CCCCCCCCCCCC(=O)OC[C@H]1O[C@@H](n2cc(C)c(=O)[nH]c2=O)C[C@@H]1OC(=O)c1ccc(C(C)(C)C)cc1` gave an MBC of 8 µg/mL (≈ 13.7 µM) (Bacillus cereus; microbial killing, broth dilution).
With `Cc1cc(Cc2ccccc2)n(O)c(=O)c1` the MIC80 was 1.7 µM (≈ 0.366 µg/mL) (Cryptococcus gattii; microbial growth).
